This note sets out measurements from ChEMBL document CHEMBL2169772, “Discovery of (2S)-1-[4-(2-{6-amino-8-[(6-bromo-1,3-benzodioxol-5-yl)sulfanyl]-9H-purin-9-yl}ethyl)piperidin-1-yl]-2-hydroxypropan-1-one (MPC-3100), a purine-based Hsp90 inhibitor” (J Med Chem, 2012).

Each structure is given as a SMILES string.

For data set [1], the target named is T1, Heat shock protein HSP90 (Homo sapiens, UniProt P07900+P08238). As to the kind of experiment: Inhibition of human HSP90 in DU145 cells assessed as degradation of Akt incubated for 24 hrs by Western blot method. The class given is cell-based. An outline of the steps:
(§1)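 Cells exposed to a range of concentrations for 24 h. Lysates analyzed by Western blot with Her2-, Hsp70- and Akt-specific antibodies.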
A general note: In western blotting, separated proteins are transferred to a membrane and probed.

Data set [2] is described as follows: Metabolic stability in human liver microsomes assessed as percent of residual drug in presence of NADPH incubated for 40 mins by LC-ESI-MS/MS method. The settings on record: liver microsomes, read-out: Stability. The class given is ADME, Microsome. An outline of the steps:
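Test article incubated in duplicate with human liver microsomes (0.5 mg/mL protein) in 100 mM potassium phosphate pH 7.4. Started with 1 mM NADPH. Stopped with acetonitrile at 0, 10, 20 and 40 min. LC-MS/MS peak area at 40 min reported as percent of 0 min. No-NADPH control incubated for 40 min.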
On the technique in general: Microsomes from liver hold many membrane-bound enzymes, among them those of drug oxidation.

Data set [3] can be described thus: Half life in Swiss nude mouse at 2.5 mg/kg, iv by LC-ESI-MS/MS method. The format is ADME, organism-based. More on the design: dose 2.5 mg/kg, route intravenous. The settings on record: in vivo. The method, boiled down: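 Intravenous dose in mice, vehicle DMA/PEG300/EtOH/H2O 3/40/12/45. Sampling at 5, 15, 30, 60, 120, 240, 480 and 720 min, three or five animals per time point. Cardiac-puncture EDTA plasma. Acetonitrile protein precipitation with internal standard, then LC-ESI-MS/MS (10–10 000 ng/mL curve). Parameters by noncompartmental fit.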

For data set [4], the system named is A549. The data set can be described thus: Cytotoxicity against human A549 cells assessed as inhibition of tumor growth incubated for 72 hrs by luminometry. The class given is functional, cell-based. The settings on record: A549, 72 h. The method, boiled down:
(§2)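 Cells seeded at 5000 per well in DMEM with 10% serum and left overnight. Compound added from DMSO dilutions (0.4% DMSO final) for 72 h. After 5 min at room temperature, ATPLite two-step lysis and substrate added, 5 min incubation, then luminescence read. Values are the mean of at least two experiments.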

Data set [5] has as its system Mus musculus. The data set can be described thus: Toxicity in nude mouse xenografted with human NCI-N87 cells assessed as effect on body weight at 75 mg/kg, po qd for 22 days measured twice a week. The format is organism-based. More on the design: dose 75 mg/kg, route oral. The following applies: in vivo, 528 h. An outline of the steps:
(§3)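 Female nude mice (Crl:NU-Fox1nu) implanted subcutaneously in the right flank with 5 million NCI-N87 cells. At median tumor volume of roughly >100 mm3, randomized to 5 cohorts of 10. Dosed orally once daily for 22 days with vehicle (40% w/w Captisol) or 50, 75, 125 or 200 mg/kg. Tumor size and body weight measured at least twice weekly.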

The nature of data set [6]: Permeability of the compound after 30 mins by PAMPA. The following applies: read-out: permeability. The format is ADME. An outline of the steps:
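Double-sink PAMPA with donor solutions at pH 5.0, 6.2 and 7.4. Filter coated with phospholipid in dodecane. Sandwich incubated 30 min at 37 °C with stirring equivalent to a 40 μm aqueous boundary layer. Permeability calculated from UV spectra at 250–490 nm. Verapamil run as positive control.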
In general terms: PAMPA measures passive passage across an artificial lipid membrane.

A short description of data set [7]: Oral bioavailability in Swiss nude mouse at 10 mg/kg by LC-ESI-MS/MS method. The class given is ADME, organism-based. The following applies: in vivo. An outline of the steps: (§4)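 Mice dosed by oral gavage, vehicle DMA/PEG300/EtOH/H2O (3/40/12/45, v/v/v/v). Blood drawn by cardiac puncture into EDTA plasma. Three or five animals per time point. Plasma precipitated with acetonitrile plus internal standard. Quantified by LC-ESI-MS/MS against a 10–10 000 ng/mL standard curve with QC samples. Noncompartmental analysis.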

Data set [8] deals with NCI-N87. As to the kind of experiment: Antitumor activity against human NCI-N87 cells xenografted in po dosed nude mouse assessed as tumor growth inhibition administered as qd for 22 days measured twice a week. The class given is functional, organism-based. An outline of the steps: as §3
For data set [9], the target named is T1, Heat shock protein HSP90. As to the kind of experiment: Inhibition of human HSP90 in HCT116 cells assessed as degradation of Her2 incubated for 24 hrs by Western blot method. The class given is cell-based. The method, boiled down:
as §1

Data set [10] deals with T1, Heat shock protein HSP90. The data set can be described thus: Inhibition of human HSP90 in DU145 cells assessed as induction of HSP70 incubated for 24 hrs by Western blot method. The format is cell-based. The settings on record: DU-145. The method, boiled down: as §1
Data set [11] relates to LNCaP. As to the kind of experiment: Cytotoxicity against human LNCAP cells assessed as inhibition of tumor growth incubated for 72 hrs by luminometry. The format is functional, cell-based. The method, boiled down: as §2
Data set [12] can be described thus: Tmax in Swiss nude mouse at 10 mg/kg, po by LC-ESI-MS/MS method. The class given is ADME, organism-based. Set-up: dose 10 mg/kg, route oral. The settings on record: in vivo. The method, boiled down:
as §4

Data set [13] relates to MV4-11. As to the kind of experiment: Cytotoxicity against human MV4-11 cells assessed as inhibition of tumor growth incubated for 72 hrs by luminometry. The class given is functional, cell-based. The following applies: MV4-11, 72 h. The method, boiled down: as §2
For data set [14], the system named is BT-474. As to the kind of experiment: Cytotoxicity against human BT474 cells assessed as inhibition of tumor growth incubated for 72 hrs by luminometry. The format is functional, cell-based. The settings on record: BT-474, 72 h. The method, boiled down: as §2
Data set [15] addresses T1, Heat shock protein HSP90. The data set can be described thus: Inhibition of human HSP90 in DU145 cells assessed as degradation of Her2 incubated for 24 hrs by Western blot method. The class given is cell-based. The method, boiled down:
as §1

Data set [16] has as its target T1, Heat shock protein HSP90. As to the kind of experiment: Inhibition of human HSP90 in NCI-N87 cells assessed induction of HSP70 incubated for 24 hrs by Western blot method. The class given is cell-based. An outline of the steps:
as §1

For data set [17], the system named is NCI-N87. The data set can be described thus: Antitumor activity against human NCI-N87 cells xenografted in nude mouse assessed as tumor regression at 200 mg/kg, po qd for 22 days measured twice a week. The following applies: 528 h.
Data set [18] is described as follows: Lipophilicity, log P of the compound. The class given is physicochemical. The following applies: octanol/water.
The test system of data set [19] is Mus musculus. The data set can be described thus: Toxicity in nude mouse xenografted with human NCI-N87 cells assessed as effect on body weight at 125 mg/kg, po qd for 22 days measured twice a week. The class given is organism-based. Set-up: dose 125 mg/kg, route oral. The settings on record: in vivo, 528 h. An outline of the steps: as §3

`C[C@H](O)C(=O)N1CCC(CCn2c(Sc3cc4c(cc3Br)OCO4)nc3c(N)ncnc32)CC1`: the inhibition entry in [1] (DU-145), in data set [9] (HCT-116), in data set [10], in data set [15] (DU-145) and in data set [16] was “Dose-dependent effect” throughout. Further, the IC50 – broadly, the point on the concentration scale where inhibition reaches its midpoint – in [1] (du-145) amounted to 100 nM; in data set [4], 770 nM; in data set [9] (hct-116) it was 100 nM; in [11], 510 nM; in data set [13], 250 nM; in data set [14], 550 nM. Moreover, the IC50 in data set [15] (du-145) is 100 nM. For the same molecule, the remaining at 40 min in data set [2] was 42%. In addition, the half-life (usually the time needed for the level to fall by half in the phase considered) in data set [3] is 84 min. The Activity result in data set [5] and in [19] was “Non-toxic” throughout. In addition, in data set [6], the Papp at 0.5 h was more than 350 ×10⁻⁶ cm/s. Moreover, the bioavailability (in general, the share of a dose that reaches the circulation, judged against a reference dose that is usually intravenous) in data set [7] is 38%. For the same molecule, the TGI entry in data set [8] is “Dose-dependent effect”. Further, the time to peak (Tmax) – broadly, the time from dosing to the highest level – in [12] was 15 min. Besides, in data set [17], the tumor regression at 200 mg/kg was found to be 48%. Moreover, the logP – broadly, the decadic logarithm of the partition coefficient of the neutral form, usually between octanol and water – in data set [18] was found to be 3.32.
